From ChEMBL document CHEMBL4680165, “β-Lactams with antiproliferative and antiapoptotic activity in breast and chemoresistant colon cancer cells” (Eur J Med Chem, 2020)
Calls of active or inactive are those of the source. No cut-off for these calls is given here.

What was measured:
[1] = tested on: MCF7; test: Antiproliferative activity against human MCF7 cells assessed as reduction in cell viability after 72 hrs by alamar blue assay; type: functional, cell-based; conditions: MCF7, 72 h
Method in brief: (§1)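 Cells seeded at 5 x 10^3/well (MCF-7) or 1 x 10^4/well (HT-29, HEK-293T) and treated after 24 h with serial dilutions (0.001-100 µM) in 1% v/v ethanol vehicle. Alamar Blue 10% v/v added at 72 h, then 3-5 h at 37 °C in the dark; fluorescence ex 530/em 590 nm. Viability relative to vehicle; IC50 from dose-response curves; mean of three experiments in triplicate.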

[2] = tested on: HT-29; test: Antiproliferative activity against human HT-29 cells assessed as reduction in cell viability after 72 hrs by alamar blue assay; type: functional, cell-based; conditions: HT-29, 72 h; method in brief: as §1
[3] = tested on: HEK-293T; test: Antiproliferative activity against human HEK293T cells assessed as reduction in cell viability after 72 hrs by alamar blue assay; type: cell-based; method in brief: as §1
[4] = target: T1, Tubulin (Homo sapiens) (UniProt P68371+Q9H4B7+P0DPH7+P68366+Q13509+Q71U36+P04350+Q3ZCM7+P07437+P68363+Q9BQE3+Q6PEY2+Q13885+Q9BVA1+Q9BUF5); test: Induction of microtubule depolymerization in human MCF7 cells at 10 to 100 nM after 16 hrs by immunofluorescence staining based confocal microscopic analysis; type: cell-based; conditions: dose 10-100 nM
Method in brief: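 MCF-7 cells seeded 1 × 10^5 cells/mL on chamber slides, exposed 16 h to vehicle [1% ethanol (v/v)] or test agent (0.01, 0.05, 0.1 µM). Fixed in 4% paraformaldehyde, permeabilised in 0.5% Triton X-100, blocked in 5% BSA, then stained with anti-α-tubulin-FITC (DM1A) 2 h rt, Alexa Fluor 488 1 h, DAPI mount. Confocal imaging; three independent experiments.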

[5] = tested on: MCF7; test: Cell cycle arrest in human MCF7 cells assessed as accumulation at G2/M phase at 1 uM measured after 72 hrs by PI staining based flow cytometry analysis (reference value: 24 %); type: functional
Method in brief: (§2)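 Cells (1 × 10^5/well) were treated at 1 µM for 24, 48 and 72 h; vehicle was 0.1% v/v ethanol. Cells were trypsinised, fixed in ice-cold 70% ethanol overnight at −20 °C, then stained with PI (50 µg/mL) plus DNase-free RNase A (50 µg/mL) at 37 °C for 30 min. DNA content of 10,000 cells per group was read by flow cytometry at 488 nm.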

[6] = tested on: MCF7; test: Cell cycle arrest in human MCF7 cells assessed as accumulation at sub-G1 phase at 1 uM measured after 72 hrs by PI staining based flow cytometry analysis; type: functional; method in brief: as §2
[7] = tested on: MCF7; test: Cell cycle arrest in human MCF7 cells assessed as accumulation at G2/M phase at 1 uM by PI staining based flow cytometry analysis; type: functional; conditions: TDE = time-dependent effect; method in brief: as §2
[8] = tested on: HT-29; test: Cell cycle arrest in human HT-29 cells assessed as accumulation at G2/M phase at 1 uM measured after 24 hrs by PI staining based flow cytometry analysis (reference value: 11 %); type: functional; method in brief: as §2
[9] = tested on: HT-29; test: Cell cycle arrest in human HT-29 cells assessed as accumulation at G2/M phase at 1 uM measured by PI staining based flow cytometry analysis; type: functional; conditions: TDE = time-dependent effect; method in brief: as §2
[10] = tested on: MCF7; test: Induction of apoptosis in human MCF7 cells assessed as early apoptotic cells after 48 hrs by Annexin V-FITC and propidium iodide staining based flow cytometry; type: functional, cell-based; conditions: dose 10-1000 nM
Method in brief: (§3)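 MCF-7 cells were seeded at 1 × 10^5 cells/mL and treated for 48 h at 0.01, 0.1 and 1 µM; vehicle was 0.1% v/v ethanol. Annexin V staining was done on ice in the dark for 30 min in HEPES/NaCl/CaCl2 binding buffer, followed by PI. Flow cytometry scored early apoptotic (Annexin V+/PI−) and late apoptotic (Annexin V+/PI+) cells; total apoptotic is Annexin V-positive cells.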

[11] = tested on: MCF7; test: Induction of apoptosis in human MCF7 cells assessed as total apoptotic cells at 0.01 uM after 48 hrs by Annexin V-FITC and propidium iodide staining based flow cytometry (reference value: 10 %); type: functional; method in brief: as §3
[12] = tested on: MCF7; test: Induction of apoptosis in human MCF7 cells assessed as total apoptotic cells at 1 uM after 48 hrs by Annexin V-FITC and propidium iodide staining based flow cytometry (reference value: 10 %); type: functional; method in brief: as §3
[13] = tested on: HT-29; test: Induction of apoptosis in human HT29 cells assessed as cell apoptosis at 1 uM after 72 hrs by Annexin V-FITC and propidium iodide staining based flow cytometry; type: functional
Method in brief: (§4)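 HT-29 cells were treated at 1 µM for 24, 48 and 72 h against an untreated control. Cells were stained with Annexin V in binding buffer (HEPES pH 7.4, NaCl, CaCl2) for 30 min on ice in the dark, washed, resuspended in PI-containing buffer and read at once by flow cytometry. Quadrants: early apoptotic, late apoptotic, necrotic (Annexin V−/PI+).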

[14] = tested on: HT-29; test: Induction of apoptosis in human HT29 cells assessed as necrotic cells at 1 uM after 24 hrs by Annexin V-FITC and propidium iodide staining based flow cytometry (reference value: 3 %); type: functional; method in brief: as §4
[15] = tested on: MCF7; test: Induction of apoptosis in human MCF7 cells assessed as downregulation of Mcl-1 expression level measured after 48 hrs by Western blot analysis; type: functional, cell-based; conditions: dose 0.05-0.5 µM
Method in brief: (§5)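 MCF-7 cells (1 × 10^5 per flask) were treated at 0.05, 0.1 and 0.5 µM for 48 and 72 h; vehicle was 0.1% v/v ethanol. Lysis was in RIPA buffer with protease and phosphatase inhibitors. Equal protein (BCA) was run on 12% SDS-PAGE and blotted for Mcl-1, Bcl-2 and survivin, with GAPDH as loading control and ECL detection. Three independent experiments.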

[16] = tested on: MCF7; test: Induction of apoptosis in human MCF7 cells assessed as downregulation of Mcl-1 expression level measured after 72 hrs by Western blot analysis; type: functional, cell-based; conditions: dose 0.05-0.5 µM; method in brief: as §5
[17] = tested on: MCF7; test: Induction of apoptosis in human MCF7 cells assessed as downregulation of Bcl-2 expression level measured after 72 hrs by Western blot analysis; type: functional, cell-based; conditions: dose 0.05-0.5 µM; method in brief: as §5
[18] = tested on: HT-29; test: Antiangiogenic activity in human HT29 cells assessed as reduction in IL-1alpha secretion at 5 uM after 24 hrs by ELISA; type: functional, cell-based
Method in brief: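 HT-29 cells at 5 x 10^4 per well, cultured 24 h and then exposed to 5 µM compound. Conditioned medium collected on ice and stored at -80 °C. Cytokines and angiogenic, vascular-injury and chemokine factors measured by multiplex panels with overnight supernatant incubation (Angiogenesis Panel 1 and Vascular Injury Panel 2 same day). Medium undiluted except 1:4 for Vascular Injury Panel 2. Secretion normalised to lysate protein by BCA.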

[19] = target: T1, Tubulin (Homo sapiens); test: Induction of microtubule depolymerization in human MCF7 cells assessed as induction of cell rounding at 100 nM for 5 hrs by immunofluorescence staining based confocal microscopic analysis
Method in brief: (§6)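 MCF-7 cells were seeded at 1 × 10^5 cells/mL on chamber slides and treated at 0.01, 0.05 and 0.1 µM. Controls were vehicle (1% v/v ethanol), CA-4 (0.01 µM) and paclitaxel (1 µM). Cells were fixed and stained with anti-α-tubulin-FITC (DM1A) and Alexa Fluor 488, then counterstained with DAPI. Imaging was by confocal microscopy over three separate experiments.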

[20] = target: T1, Tubulin (Homo sapiens); test: Induction of microtubule depolymerization in human MCF7 cells assessed as induction of cell detachment and loss of radical distribution at 100 nM for 5 hrs by immunofluorescence staining based confocal microscopic analysis; method in brief: as §6

COc1ccc([C@H]2[C@H](O)C(=O)N2c2cc(OC)c(OC)c(OC)c2)cc1F
IC50 [1]: 22 nM | IC50 [2]: 3 nM | IC50 [3]: > 50000 nM | Activity [4]: Active | Activity [5]: 60% | Activity [6]: 15% | Activity [7]: Tde | Activity [8]: 52% | Activity [9]: Tde | Activity [10]: Dose-dependent effect | Activity [11]: 13% | Activity [12]: 35% | Activity [13]: 2% | Activity [14]: 8% | Activity [15]: Dose-dependent effect | Activity [16]: Dose-dependent effect | Activity [17]: Dose-dependent effect | Activity [18]: inactive | Activity [19]: Active | Activity [20]: Active
